Several values for one entry are separate records, joined by “and”; a condition that tells them apart may be missing. Equal entries are not always repeated. Where two headings read alike, the source gives them in different places. Marks after values point to notes of the source that are not given here.
Tests used:
[1] = ISE chloride efflux assay, Cl−/NO3− exchange; format: biochemical; settings: read-out: EC50 Cl^−/NO3^−; chloride efflux at 300 s, 0.5 mM POPC, pH 7.2
Method in brief: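 POPC vesicles (200 nm) held 489 mM NaCl, 5 mM NaH2PO4, pH 7.2, and were dialysed into and dispersed in 489 mM NaNO3, 5 mM NaH2PO4, pH 7.2; final lipid 0.5 mM. Test compound in DMSO was added at t = 0, with DMSO as blank. Chloride release was followed by chloride-selective electrode for 300 s, then Triton-X lysis set 100% release. EC50 and Hill coefficient were derived.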

HeLa = experiment: MTT cell viability assay; format: cell-based, Human; settings: 24 h; for IC25 HeLa / IC75 HeLa: mean ± SD; for IC50: Homo sapiens, HeLa, read-out: IC50 HeLa
Method in brief: (§1)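 Cells were seeded at 10^4/well and left overnight, then exposed 24 h to 0.8–100 µmol/L test compound, with DMSO as control. MTT (5 mg/mL) was added for 2 h at 37 °C; formazan was dissolved in DMSO and read at 570 nm. IC25/50/75 came from viability curves, triplicate wells, ≥3 independent experiments, mean ± SD. Media: HeLa and CAL27 DMEM/10% FBS; MCF7 DMEM/F12/10% FBS plus insulin; MCF10A DMEM/F12/5% horse serum plus insulin.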

CAL27 = experiment: MTT cell viability assay; format: cell-based, Human; settings: for IC25 CAL27 / IC75 CAL27: 24 h, mean ± SD; for IC50: Homo sapiens, CAL-27, 24 h, read-out: IC50 CAL27
Method in brief: as §1

MCF7 = experiment: MTT cell viability assay; format: cell-based, Human; settings: for IC25 MCF7 / IC75 MCF7: 24 h, mean ± SD; for IC50: Homo sapiens, MCF7, 24 h, read-out: IC50 MCF7
Method in brief: as §1

MCF10A = experiment: MTT cell viability assay; format: cell-based, Human; settings: 24 h; for IC25 MCF10A / IC75 MCF10A: mean ± SD; for IC50: Homo sapiens, MCF-10A, read-out: IC50 MCF10A
Method in brief: as §1

[2] = test system: HeLa, MCF7, CAL27 and MCF10A cell lines; experiment: MTT cell viability assay, summary among cell lines; format: cell-based; settings: Homo sapiens, 24 h, read-out: IC50 values among different cell lines
Method in brief: as §1

[3] = read-out: EC50 Cl^−/NO3^−; chloride efflux at 300 s, POPC vesicles; cited from earlier work
[4] = read-out: EC50 Cl^−/HCO3^−; chloride efflux at 300 s, POPC vesicles; cited from earlier work
[5] = deprotonated form, calculated; cited from earlier work
HeLa cells [6] = experiment: Lactate transport experiments; format: cell-based, Human; settings: for Extra- and intracellular lactate levels in the presence of Syro compared with Syro alone: 3.9 μM compound, Syro 10 μM 1 h pre-treatment, 60 and 120 min
Method in brief: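 HeLa cells were seeded at 10^5 cells/mL and left overnight, then treated 60 and 120 min; test compounds were at 3.9 µM, with DMSO as control. Medium was kept for extracellular lactate. Cells were washed, permeabilised 5 min with 0.2 M HCl in PBS, and neutralised with 1 M Tris base. Extracts were mixed 1:1 with Lactate-Glo reagent, and luminescence was read after 1 h against a standard curve. Values were normalised to BCA protein after 2% SDS lysis.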

[7] = 13C NMR lactate transport assay; format: biochemical; settings: 1% mol carrier to lipid, 50 mM NaCl, 0.5 mM MnCl2
Method in brief: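 POPC vesicles loaded with 13C-carboxyl-labelled sodium L-lactate (200 mM NaLac, 20 mM NaH2PO4, pH 7.2), then dialysed against 150 mM Na2SO4, 20 mM NaH2PO4, pH 7.2 to remove unencapsulated lactate. 13C NMR spectra were taken after the NaCl pulse with the test compound, then after MnCl2, which affects only extravesicular lactate signals.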

HeLa cells [8] = experiment: Combination therapy of 1 and CisPt; format: cell-based, Human
[9] = Solubility in DMSO-d6 when preparing NMR solutions; format: physicochemical; settings: DMSO-d6, 25 °C, organic solvent or mixture

Row | Structure (SMILES) | EC50 [1] | IC25 HeLa (HeLa) | IC75 HeLa (HeLa) | IC50 (HeLa) | IC25 CAL27 (CAL27) | IC75 CAL27 (CAL27) | IC50 (CAL27) | IC25 MCF7 (MCF7) | IC75 MCF7 (MCF7) | IC50 (MCF7) | IC25 MCF10A (MCF10A) | IC75 MCF10A (MCF10A) | IC50 (MCF10A) | IC50 [2] | further results
1 | COc1cc(-c2cn(-c3ccc(C(C)(C)C)cc3)nn2)[nH]c1/C=N/CCO.Cl [Compound 3, (E)-N-((5-(1-(4-(tert-butyl)phenyl)-1H-1,2,3-triazol-4-yl)-3-methoxy-1H-pyrrol-2-yl)methylene)-2-hydroxyethan-1-aminium chloride] | 8.34 ± 0.431 µM | 11.98 ± 0.40 µM | 15.29 ± 1.87 µM | 13.5 ± 1.05 µM | 14.62 ± 3.20 µM | 20.88 ± 4.45 µM | 17.4 ± 3.31 µM | 7.22 ± 0.85 µM | 34.69 ± 3.11 µM | 15.8 ± 1.14 µM | 18.11 ± 3.23 µM | 35.95 ± 4.27 µM | 25.4 ± 1.61 µM | 4.6 to 25.4 µM | 
2 | COc1cc(-c2cn(-c3ccc(C(C)(C)C)cc3)nn2)[nH]c1/C=N/C1CCCC1.Cl [Compound 2, (E)-N-((5-(1-(4-(tert-butyl)phenyl)-1H-1,2,3-triazol-4-yl)-3-methoxy-1H-pyrrol-2-yl)methylene)cyclopentanaminium chloride] | 0.016 ± 0.001 µM | 11.34 ± 0.38 µM | 13.77 ± 1.88 µM | 12.5 ± 0.98 µM | 9.25 ± 2.26 µM | 12.35 ± 2.40 µM | 10.6 ± 2.06 µM | 4.04 ± 1.37 µM | 20.49 ± 3.88 µM | 9.06 ± 2.35 µM | 13.62 ± 1.64 µM | 25.65 ± 3.97 µM | 18.7 ± 2.55 µM | 4.6 to 25.4 µM | 
3 | COc1cc(-c2cn(-c3ccc(Cl)cc3)nn2)[nH]c1/C=N/C1CCCCC1.Cl [Compound 6, (E)-N-((5-(1-(4-Chlorophenyl)-1H-1,2,3-triazol-4-yl)-3-methoxy-1H-pyrrol-2-yl)methylene)cyclohexanaminium chloride] |  | 6.09 ± 0.09 µM | 6.54 ± 0.02 µM | 6.31 ± 0.06 µM | 6.58 ± 2.98 µM | 8.44 ± 2.59 µM | 7.41 ± 2.77 µM | 9.05 ± 1.13 µM | 14.53 ± 1.23 µM | 11.5 ± 1.19 µM | 3.49 ± 0.22 µM | 6.12 ± 1.56 µM | 4.61 ± 0.15 µM | 4.6 to 25.4 µM | EC50 [3]: 0.0326 ± 0.0008 µM; EC50 [4]: 0.13 ± 0.007 µM; LogP [5]: 4.22 ^c
4 | CCOC(=O)Oc1c(OC)cc(C(=O)O[C@@H]2C[C@@H]3CN4CCc5c([nH]c6cc(OC)ccc56)[C@H]4C[C@@H]3[C@H](C(=O)OC)[C@H]2OC)cc1OC [Syro, Syrosingopine, reference compound] |  |  |  |  |  |  |  |  |  |  |  |  |  |  | Intracellular lactate levels compared to DMSO (HeLa cells [6]; Syro alone 10 μM, 60 and 120 min (p < 0.0001)): significantly higher than DMSO
5 | COc1cc(-c2cn(CCO)nn2)[nH]c1/C=N/C12CC3CC(CC(C3)C1)C2.Cl [Compound 5, N-((E)-(5-(1-(2-Hydroxyethyl)-1H-1,2,3-triazol-4-yl)-3-methoxy-1H-pyrrol-2-yl)methylene)adamantan-1-aminium chloride] |  | 78.14 ± 3.00 µM | 93.73 ± 3.71 µM | 85.6 ± 2.94 µM | 86.88 ± 6.79 µM | >100 µM | 96 ± 4.79 µM | >100 µM | >100 µM | > 100 µM | 94.92 ± 5.23 µM | >100 µM | > 100 µM | > 82 µM | Extra- and intracellular lactate levels in the presence of Syro compared with Syro alone (HeLa cells [6]): no significant differences
6 | COc1cc(-c2cn(CCO)nn2)[nH]c1/C=N/CCO.Cl [Compound 4, (E)-2-hydroxy-N-((5-(1-(2-hydroxyethyl)-1H-1,2,3-triazol-4-yl)-3-methoxy-1H-pyrrol-2-yl)methylene)ethan-1-aminium chloride] |  | >100 µM | >100 µM | > 100 µM | 60.97 ± 5.40 µM | >100 µM | 82.1 ± 2.88 µM | >100 µM | >100 µM | > 100 µM | 98.64 ± 0.94 µM | >100 µM | > 100 µM | > 82 µM | Lactate efflux from vesicles seen by 13C NMR after NaCl pulse and MnCl2 [7]: no changes; Extra- and intracellular lactate levels in the presence of Syro compared with Syro alone (HeLa cells [6]): no significant differences
7 | COc1cc(-c2cn(-c3ccc(C(C)(C)C)cc3)nn2)[nH]c1/C=N/C12CC3CC(CC(C3)C1)C2.Cl [Compound 1, N-((E)-(5-(1-(4-(tert-butyl)phenyl)-1H-1,2,3-triazol-4-yl)-3-methoxy-1H-pyrrol-2-yl)methylene)adamantan-1-aminium chloride] | 0.0037 ± 0.0004 µM | 2.85 ± 0.16 µM | 3.9 µM and 3.95 ± 0.26 µM | 3.36 ± 0.19 µM | 2.68 ± 0.18 µM | 4.00 ± 0.50 µM | 3.27 ± 0.27 µM | 4.00 ± 1.22 µM | 7.91 ± 1.42 µM | 5.58 ± 1.17 µM | 5.36 ± 1.09 µM | 11.22 ± 3.94 µM | 7.66 ± 1.86 µM | 3.3 to 7.7 µM | Lactate efflux from vesicles seen by 13C NMR after NaCl pulse and MnCl2 [7]: facilitates lactate efflux; Effect of combination therapy with CisPt on cell viability (HeLa cells [8]; 1 at IC10, IC25, IC50, IC75 for 24 h, then CisPt 24 h, all doses of 1): higher compared with respective monotherapy of CisPt; Type of interaction with CisPt (Combination Index) (HeLa cells [8]; higher doses of both 1 and CisPt): moderate synergic effect; Type of interaction with CisPt (Combination Index) (HeLa cells [8]; majority of the dose combinations tested): additive effect; solubility [9]: < 50 mM

Reference: publication PMC10543179 (iScience, 2023)
